Most compounds without a hit are left out; they make up all but 4.9% or so of the library.
APP 5'UTR act: activators of APP 5'UTR luciferase reporter, primary screen, SH-SY5Y cells; SH-SY5Y APP 5'UTR luciferase reporter, luminescence; zero percent = DMSO vehicle wells; activation, % at 2 µM; actives 1% (n = 190,000);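 active means activation above a set limit, based on mean plus 3 SD of controls, cut at about 140% in these data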
STAT3 activator: IL-6 driven STAT3 reporter potentiators, primary screen, U3A cells, luciferase, luminescence, MLSCN library; IL-6 STAT3-luciferase reporter; 100% = signal with IL-6 EC80 alone; activation (% of control), % at 5.6 µM; actives 0.91% (n = 190,000);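 active means activation above the screen-wide mean of compound activation plus 3 SD, cut at about 130% in these data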;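 further: 0% = background luminescence of wells with medium and substrate only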
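Test system: STAT3-luciferase reporter U3A cells; Detection: reporter luminescence signal; Times: 1 h compound pre-exposure, 6 h IL-6 stimulation, 37 °C; Benchmarks: IL-6-only high control; Also added: IL-6 stimulus at 33 ng/mL final.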
STAT1 act: STAT1 signaling activators, primary screen, cell-based, HTS, luciferase reporter; NIH 3T3 STAT1-luciferase reporter, IFN-gamma, luminescence; 100% = IFN-gamma alone, no compound; activation (% of control), % at 5.5 µM; actives 2.6% (n = 200,000); AID 932, 2007;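 active means activation above the screen-wide mean activation plus 3 SD, cut at about 130% in these data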;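 further: raw ratio to IFN-gamma control signal so 100% means no change and 0% no light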
STAT3 inh-1: IL-6 driven STAT3 reporter inhibitors, primary screen, U3A cells, luciferase, luminescence, MLSCN library; IL-6 STAT3-luciferase reporter; host cell line lacks STAT1; inhibition, % at 5.5 µM; actives 0.89% (n = 190,000); AID 862, 2007;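 active means inhibition above the mean inhibition across all screened compounds plus 3 SD, cut at about 44% in these data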;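 further: 0% = DMSO only wells and 100% = 100 µM nifuroxazide control wells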
STAT1 blocker: STAT1 signaling inhibitors, primary screen, cell-based, HTS, luciferase reporter; inhibition, % at 5.5 µM; actives 0.35% (n = 200,000); NIH 3T3 STAT1-luciferase reporter, IFN-gamma, luminescence;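 active means inhibition above a set limit, the mean inhibition across all tested compounds plus 3 SD, cut at about 34% in these data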;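 further: 0% = IFN-gamma with DMSO and 100% = IFN-gamma with 300 µM nifuroxazide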
NF-kB neuron act: activators of NF-kB expression in neurons, primary screen, cell-based, HTS. human neuronal cells, NF-kB reporter expression; stronger effect = higher value. fold change at 12.5 µM. actives 1.6% (n = 190,000). AID 1239, 2008; in the data active means fold change above about 3.3
STAT3 inh-2: STAT3 reporter inhibitors, retest of hits, confirmation, U3A cells, luciferase, luminescence; shares compounds with STAT3 inh-1; IL-6 STAT3 luciferase reporter; cell line lacks STAT1; inhibition, % at 5.7 µM; actives 45% (n = 1,200);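 active means inhibition above the hit cutoff computed for the primary STAT3 screen, cut at about 44% in these data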;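 further: 0% = IL-6 plus DMSO and 100% = IL-6 plus nifuroxazide control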
NFkB inh 2: NF-kB reporter inhibitors in human cells, confirmation, counter-screen for STAT3 inhibitor project, cell-based, HEK293T, luciferase, TNF-alpha stimulus; shares compounds with STAT3 inh-1; TNF-alpha induced; inhibition, % at 5.7 µM; actives 36% (n = 1,200);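 active means inhibition above the mean of solvent-only control wells plus 3 SD, cutoff set per campaign, cut at about 13% in these data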;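 further: 0% = TNF-alpha with DMSO and 100% = TNF-alpha with MG high control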
STAT1 inh 2: STAT1 reporter inhibitors, IFN-gamma induced, confirmation, counter-screen for STAT3 inhibitor project, cell-based, NIH 3T3, luciferase luminescence; shares compounds with STAT3 inh-1; NIH 3T3 STAT1-luciferase reporter; inhibition, % at 5.7 µM; actives 27% (n = 1,200);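 active means inhibition above the mean plus 3 SD of solvent-only control wells, limit set per screening run, cut at about 16% in these data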;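 further: 0% = DMSO with IFN-gamma and 100% = nifuroxazide control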
Active calls of the source: *; nt = not tested or not shown.

SMILES	APP 5'UTR act	STAT3 activator	STAT1 act	STAT3 inh-1	STAT1 blocker	NF-kB neuron act	others
COc1ccc(C(=O)Nc2ccc3oc(Cc4ccc(Cl)cc4)nc3c2)cc1OC	8.5	63.0	91.5	51.2*	9.4	0.56	STAT3 inh-2=44.8*;NFkB inh 2=7.6;STAT1 inh 2=3.1
N#CCc1nn2c3c(cnc2c1C#N)C(=O)CCC3	3.5	105.9	105.8	-2.1	-9.3	1.09
Cc1ccc(-c2cc3c(N=O)c4ccccc4c-3n[nH]2)cc1	5.9	8.6	69.0	117.3*	33.1	0.63	STAT3 inh-2=98.2*;NFkB inh 2=79.7*;STAT1 inh 2=2.4
Cc1nc2ccccc2nc(C)c1=NOCc1cccc(Cl)c1	15.8	nt	97.7	nt	1.3	0.96
O=C(Nc1nonc1NC(=O)c1cccs1)c1cccs1	-18.4	66.2	91.2	43.6*	10.9	0.93	STAT3 inh-2=46.9*;NFkB inh 2=13.3*;STAT1 inh 2=7.5
Cc1cccc2[nH]c(SCC(=O)N3CCOCC3)nc12	32.8	90.5	106.9	16.0	-7.8	1.8
Cc1nc2ccc(-c3nc4ccccc4[nH]3)cc2[nH]1	155.3*	64.3	124.7	45.6*	-26.5	3.46*	STAT3 inh-2=9.1;NFkB inh 2=-10.6;STAT1 inh 2=-86.8
Cc1ccc2nc(-c3ccc(NC(=O)C4CCCO4)cc3)[nH]c2c1 (stereo not drawn)	115.1	41.4	94.6	72.5*	5.9	3.83*	STAT3 inh-2=31.5;NFkB inh 2=-3.8;STAT1 inh 2=-104.5
Cc1ccc(Nc2nc(-c3c(C)nc4ncccn34)cs2)cc1	-94.8	92.2	92.4	19.1	8.5	2.19
Cn1cccc1CC(=O)NNC(=O)Nc1cccc(Cl)c1	2.4	101.2	103.5	2.2	-3.9	0.93
c1ccc2c(Oc3ccc4c(c3)OCO4)nncc2c1	119.8	88.5	137.8*	17.4	-41.2	4.32*
O=C(CCCCCN1C(=O)c2ccccc2C1=O)Nc1ccc2c(c1)OCCO2	0.2	88.4	94.1	11.4	6.4	1.07
COc1ccc2c(c1)oc(=O)c1c3ccccc3[nH]c21	73.4	53.0	128.0	59.9*	-31.9	1.04	STAT3 inh-2=62.2*;NFkB inh 2=-10.1;STAT1 inh 2=-53.1
Cc1cc(C)nc(NC(=O)C2c3ccccc3Oc3ccccc32)n1	-1.2	96.5	98.1	6.4	0.2	1.09
O=C(O)c1cc(-c2ccc3c(c2)OCCO3)n[nH]1	5.7	101.8	101.4	0.1	-3.4	0.99
O=C(Oc1c(CN2CCOCC2)cc(Cl)c2cccnc12)c1cccs1	-27.1	101.1	104.0	3.4	-7.8	1.06
Cc1cccc(-n2ncc3c(N4CCCC4)ncnc32)c1	137.7*	44.6	108.0	66.7*	-8.7	4.84*	STAT3 inh-2=29.3;NFkB inh 2=-12.8;STAT1 inh 2=-80.2
O=C(NC(NNc1ccc([N+](=O)[O-])cc1)(C(F)(F)F)C(F)(F)F)c1ccccc1Cl	-11.0	97.6	90.7	7.8	10.5	1
Nc1nn(-c2cccc(F)n2)cc1-c1ccc(Cl)cc1	251.2*	53.2	82.7	58.5*	18.6	11.9*	STAT3 inh-2=14.0;NFkB inh 2=-25.4;STAT1 inh 2=-138.3
COc1cccc(COc2cc3ccccc3nc2C)c1	17.5	38.8	86.3	80.4*	15.3	1.08	STAT3 inh-2=76.2*;NFkB inh 2=20.6*;STAT1 inh 2=7.5
CC1CCN(CC(=O)Nc2cccc(Cl)c2)CC1	7.6	106.9	101.0	-3.4	-4.4	1.21
O=C(NCCCN1CCOCC1)c1ccc(CSc2ccc(Cl)cc2)cc1	-19.2	111.2	94.2	-4.9	5.9	1
C[C@@H]1CCC[C@H](C)N1Cc1nc(Cc2ccccc2Cl)no1	10.3	105.5	115.0	-1.7	-18.1	1.21
c1ccc(-c2cc(-c3ccncc3)nc3ccc4ccccc4c23)cc1	14.6	101.3	97.7	-3.8	2.6	0.62
O=c1[nH]c(Nc2nc3ccccc3o2)nc2c1CCCC2	170.4*	47.0	89.6	69.4*	11.4	2	STAT3 inh-2=29.1;NFkB inh 2=-1.7;STAT1 inh 2=-13.0
SMILES	APP 5'UTR act	STAT3 activator	STAT1 act	STAT3 inh-1	STAT1 blocker	NF-kB neuron act	others
Cc1nc2ccccc2cc1OCc1ccc(Cl)cc1	nt	46.1	89.4	70.6*	11.8	1.23	STAT3 inh-2=80.3*;NFkB inh 2=13.4*;STAT1 inh 2=4.1
Nc1nc2ccccc2n1C(=O)c1ccccc1	161.3*	45.3	72.9	66.7*	27.9	3.2	STAT3 inh-2=31.1;NFkB inh 2=-4.0;STAT1 inh 2=-70.6
COC(=O)Cn1c(C)nc2ccccc21	-4.4	101.1	102.9	4.7	-3.1	0.89
COc1ccc(-c2nc(-c3ccc(Br)o3)no2)cc1	105.5	64.9	119.2	49.0*	-21.3	6.73*	STAT3 inh-2=7.7;NFkB inh 2=-19.0;STAT1 inh 2=-131.7
C[C@@H]1CN(Cc2nc(-c3cccs3)no2)C[C@H](C)O1	-6.3	101.6	105.0	1.6	-7.5	1.6
COc1ccc(-n2cc(C(=O)c3ccc4ccccc4c3O)cn2)cc1	-11.6	104.2	104.2	-3.4	-4.7	1.05
CCCCOc1ccc(C(=O)Nc2ccc(SC(F)F)cc2)cc1OC	7.2	107.2	102.8	-11.4	-3.2	1.06
CC(C)CC(=O)Nc1cccc(NC(=O)CC(C)C)n1	22.2	103.0	95.6	-6.3	5.0	0.82
COc1cccc(C(=O)/C=C/Nc2cccc(O)c2)c1	148.1*	14.9	87.0	102.1*	19.9	12.1*	STAT3 inh-2=95.5*;NFkB inh 2=13.8*;STAT1 inh 2=22.5*
CSc1ccc(NC(=O)N2CCN(c3nc4ccccc4s3)CC2)cc1	13.2	64.1	91.3	46.2*	9.6	0.87	STAT3 inh-2=45.7*;NFkB inh 2=5.0;STAT1 inh 2=10.5
CC(/C=N/NC(=O)Cc1cccs1)=C\c1ccco1	-2.2	97.6	112.6	9.6	-13.9	1.61
O=C(O)/C=C/c1cnn(-c2ccccc2)c1	89.9	66.0	73.8	45.0*	28.5	1.95	STAT3 inh-2=13.1;NFkB inh 2=-13.5;STAT1 inh 2=-28.9
CCCCn1c(N)c(N(CC(C)C)C(=O)CCCSc2nncs2)c(=O)[nH]c1=O	14.4	103.9	102.0	3.2	-2.5	1.03

Screening results (PubChem)
